Data published in the EternaBench riboswitch data.

Tested on: MS2 coat protein
Assay: apparent Kd, MS2 coat protein; higher = weaker binding; RNA-MaP array; FMN 200 µM where present
In short: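 Stalled E. coli RNA polymerase transcribed each design on Illumina sequencing-chip clusters. The clusters were titrated with SNAP-549-labelled MS2 coat protein, starting at 0.7 or 1.5 nM and doubling up to 3 µM, first without ligand and then with constant ligand, in 100 mM Tris-HCl pH 7.5, 80 mM KCl, 4 mM MgCl2, BSA, DTT, yeast tRNA and Tween-20. Green signal was normalised to red-channel RNA signal and to the control-cluster median Fmax. The apparent Kd is the median of filtered binding-curve fits made for each cluster.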

[1] = designed as: OFF switch for flavin mononucleotide, no ligand
[2] = ligand present: flavin mononucleotide, designed as: OFF switch for flavin mononucleotide
[3] = designed as: ON switch for flavin mononucleotide, no ligand
[4] = ligand present: flavin mononucleotide, designed as: ON switch for flavin mononucleotide

Row | Sequence | apparent Kd [1] | apparent Kd [2] | apparent Kd [3] | apparent Kd [4]
1 | AAUGUGUCAGGAUAUUGUUAGUUUAGUUGUUUGUAUUAGUUCGAGAAGGGACAUGAGGAUCACCCAUGUUGUUU | 30.2 nM | 30.6 nM |  | 
2 | ACUAGAAGCGUGAGAUAUCACAUGAGGAUCACCCAUGUGACACAGGAUAUAACAAUAUCAGAAGGUUAGAAGGGUGAGCACGCC |  |  | 164 nM | 45.6 nM
3 | AACAUUGACAAGAAGGCAAACAUGAGGAUCACCCAUGUUCUGCAUGUAUAUUGAGGAUAUUGCCAAUGUAUGUGGAUCACCCAA | 6.76 nM | 14.8 nM |  | 
4 | GCACUUUUAUUUGAACCGAUACGAACAUGAGGAUCACCCAUGUAGGAUAUGCUUAAAGUUGUGAUGCAGAAGGACAUUUAGUGC | 9.18 nM | 10.7 nM |  | 
5 | UUGGACGUCGUAGGAUAUGUAGGAUAUUCCUACAUGAGGAUCACCCAUGUUGAAAUGGAAGAAGGACAGAAGGACGAUGUCCAU |  |  | 56.9 nM | 11.8 nM
6 | AAAAGACAUGAGGAUCACCCAUGUCAAGACAUGGGAGGAUAUGCAUGGAAAACAUGCUGUGCAGAAGGCUCAUGUC |  |  | 32.6 nM | 22.4 nM
7 | UGGUUCUAGGGAGGAUAUGGGAAGAUACAUGAGGAUCACCCAUGUUUAAGAAUGCCGAGAGGCAACUAGAAGGCCCUAGUACCU |  |  | 406 nM | 20.3 nM
8 | AGCAUGUAAGGAUAUGCAAGUGGUACGGAUAGUACCAGAAAGCAGAAGGUACAUGAGGAUCACCCAUGUGCUCC | 28.2 nM | 55.2 nM |  | 
9 | GGAUAGGACAGAGGAUAUACGUGCUAGAGAUACUAGCAAAAUUUCCUCACAUGAGGAUCACCCAUGUAGAAGGCUGCCCUAUCG | 13.8 nM | 374 nM |  | 
10 | UGUCGGAGCAGAGGAUAUACAUGAGGAUCACCCAUGUAAAUGAAUGAAGCCUGGAAACAGGCAAUGUAGAAGGCUGCUCCGACA | 17.2 nM | 53.7 nM |  | 
11 | UCUGGUCGAGGAUAUGCAAUCGUGCUUCGGCACGUAAGAUCACAUGAGGAUCACCCAUGUAGAAGGCGACCAGA | 22.3 nM | 78.3 nM |  | 
12 | ACAUGAGGAUCACCCAUGUAUUACAUGGUUUAGUUUAUUAACAGAAGGCGAAAUUACCACUUUUUCGAGGAUAUGUAUUCUAUA | 71 nM | 64.2 nM |  | 
13 | GUCAGAAGUGCAGGAUAUGCUGAGGCAUUCGCGGCAGAAGGGCACAUGAGGAUCACCCAUGUAGCCGGGUAUUGUACCUUAUCA | 6.36 nM | 9.16 nM |  | 
14 | UAGGUGUGAGGAUAUGGUAAAGAAAAGAUGAUGAAAGAACUCCAGAAGGCACAUGAGGAUCACCCAUGUAGAUG | 26.3 nM | 54.5 nM |  | 
15 | AAAAAACAUGAGGAUCACCCAUGUGAGGAUAUCGAAAAGUUAAAGAAAAAGACGAAAAUGAGAAGGCGCAAAAA | 47.3 nM | 46.7 nM |  | 
16 | AAACAUGUCCGAGGAUAUCUGAGAACAUUUUCAAGAGAAGGCGGACAUGAGGAUCACCCAUGUCUCUCCUCAUCAACUCCAAAU | 6.37 nM | 17.3 nM |  | 
17 | CGGUGCUGAGGAUAUACAUGAGGAUCACCCAUGUGUGCCAGCUAGCUGACUGGCACUUGUAGAAGGCAGUACUG | 12.7 nM | 24.2 nM |  | 
18 | AAUAUAAAGAGCUGGUAACUCAAAACAUGAGGAUCACCCAUGUAGGAUAUCAGCACGAUAAGUGCUGAGAAGGACAUCCAGCUC | 16.5 nM | 17.2 nM |  | 
19 | GUAGCUGCAGGAUAUCUAUCUUCUGACAUGAGGAUCACCCAUGUACUUACUUGGCUCAGUGGAGAAGGGCAGCGUU | 124 nM | 84.2 nM |  | 
20 | GAGUGACACCAGAAGGGCCAGGAAAGAACCCUGGUAGGAUAUGGAGCGCCCUCGUAACGACCGACAUGAGGAUCACCCAUGUCC |  |  | 193 nM | 34.7 nM
21 | AUGACAGGCAAAGCGCAACGGCAAACAUGAGGAUCACCCAUGUAGGAUAUGCUACACAAAGUGUAGCAGAAGGACAUACGACGA | 36.4 nM | 75.2 nM |  | 
22 | ACGACUAGAGGAUAUACAUGAGGAUCACCCAUGUAACUGUCAGGAAACUGACGGAGAUGUAGAAGGCUAGUCGA | 16.8 nM | 37.4 nM |  | 
23 | GGUCCAUCAUGAGGAUAUGGCACCUUAUUGGUGCCAGAAGGCAUGUCUAUAGACAUGAGGAUCACCCAUGUAAUAAAUUGGACC |  |  | 790 nM | 46.4 nM
24 | UUUUAGUCAGGAUAUCGUUAAUUUAAUUGUUUGUAUUAGUUCGAGAAGGGACAUGAGGAUCACCCAUGUACUUU | 23.7 nM | 24.5 nM |  | 
25 | UUGGACGUCGUAGGAUAUGUAGGAUAUUCUUACAUGAGGAUCACCCAUGUUGACAUGGAAGAAGGACAGAAGGACGAUGUCCAU |  |  | 56.7 nM | 7.2 nM
26 | AGUACUACAGGAUAUACGAGGGAGGUCCACGUGAACCUUUUACAUGAGGAUCACCCAUGUAGAAGGGUAGUACA | 68.3 nM | 16.5 nM |  | 
27 | GUUAGUAUCUAGGAUAUCUAGUACAUAGUAUCUAGAGAAGGAGAUACAUGAGGAUCACCCAUGUUCUGUGUUCU | 25.4 nM | 70.4 nM |  | 
28 | GUUUCACAUGAGGAUCACCCAUGUGAGGAUAUGGAUUCGCUGGCCGUAGCCAGUGGAUCCAGAAGGCGCAUGAU | 35.7 nM | 44 nM |  | 

Row | Sequence | apparent Kd [1] | apparent Kd [2] | apparent Kd [3] | apparent Kd [4]
29 | AGGAUCUCAGUCAGGAUAUGUGUCUUCAAAGUACGGCAGAAGGGACAUGAGGAUCACCCAUGUUAGCCACCUUU | 26.6 nM | 69.1 nM |  | 
30 | AUACCUUAUGAGAAGGCGAUUAUGAAACAUGAUCGAGGAUAUCAUGUAAACAUGAGGAUCACCCAUGUAUGGGUAUUAUGGUAC |  |  | 50 nM | 11.6 nM
31 | UCCCGAAGGCGGGCCGACCAUACAUGAGGAUCACCCAUGUCGAGAAGGUGCUCACGGGUGGGUGGCAAGGAUAUCGGGUCGGAU |  |  | 93.8 nM | 42.3 nM
32 | GGUCCAACAUGAGGAUAUAGCACCUUAUUGGUGCUAGAAGGCGUGUCGGUAGACAUGAGGAUCACCCAUGUAUUACAAUGGACC |  |  | 140 nM | 27 nM
33 | GCUGCAUGCAGAGGAUAUGACACAUGAGGAUCACCCAUGUAAUAAAUGAGAAUUUCGAAUGUAACUCAGAAGGCUGCAUGCAGC | 54.2 nM | 186 nM |  | 
34 | CCCAGAGAUGAGAAGGGACACGGGUGCUUUCUGACAUGAGGAUCACCCAUGUCAGGAUAUCAGCAUGGCGUCGGGAUGCCCGAC | 7.24 nM | 5.8 nM |  | 
35 | UCAUUUCAGAAAGGAUAUUAAUUCAUGACGAUACAUGAGGAUCACCCAUGUUAAGAAGGUUCUAAUACAAAUAAUGCAUUGUUC | 13.2 nM | 10.5 nM |  | 
36 | ACAUGAUACUAGGAUAUCAGCAUACUUCAAUGUUGAGAAGGAGUAACAUGAGGAUCACCCAUGUAUCCAACAUG | 46.9 nM | 219 nM |  | 
37 | CUGACGAUGUAAGGAUAUGCUGAGGAUAACUCAGCAGAAGGUACAUGAGGAUCACCCAUGUAAUAAGAUCAAUAAUAACGUCAG | 15.3 nM | 32.1 nM |  | 
38 | AAUGUCAGAAAGGAUAUGUAACUUGUAACUGUGACAGAAGGUUCGACAUGAGGAUCACCCAUGUUGAUCCAGGU | 14.1 nM | 26.4 nM |  | 
39 | UCGGCGCGAGGAUAUACGUUUGCUUUUUUGGGUCGUUGCGUACAUGAGGAUCACCCAUGUAGAAGGCGCGCCGC | 27.4 nM | 187 nM |  | 
40 | GGAUAGUACAGAGGAUAUACGUGCUAGAGAUACUAGCAAAAUUUCCUCACAUGAGGAUCACCCAUGUAGAAGGCUGUCCUAUCG | 5.94 nM | 51.8 nM |  | 
41 | CGCACUUAGCGAGGAUAUGUUAAACAUGAGGAUCACCCAUGUGAUUUAGUAUCAAUAUUAGUGAAACAGAAGGCGCUUAGUGCG | 14 nM | 13.2 nM |  | 
42 | UGCAUGGUAGGAUAUACGGAGCAUUAGGGUUUGUUGUGUGGACAUGAGGAUCACCCAUGUAGAAGGGCCGUGCU | 42.8 nM | 65.2 nM |  | 
43 | GUCAGCUCGUGAGGAUAUACAUGUGCUGGAGACAGCACUAUUGUGUUCACAUGAGGAUCACCCAUGUAGAAGGCACGAGCUGAU | 18.3 nM | 85.5 nM |  | 
44 | GCACAUGAUACAGGAUAUGUAUUGGUAUUUAUAUACAGUUAUAUAAUAUUUACAGAAGGGUAUACAUGAGGAUCACCCAUGUGC | 81.3 nM | 41.7 nM |  | 
45 | GACAUGGUCUAGAAGGGCUAUCUAUUUAAGUACGAUUUAGAACAGCAUAGCAGGAUAUGGCUAACAUGAGGAUCACCCAUGUUC |  |  | 40.5 nM | 18.7 nM
46 | UCGGCGCGAGGAUAUACGUUUGCUUUUUUUUGUUUUUGUGUACAUGAGGAUCACCCAUGUAGAAGGCGCGCCGC | 18.1 nM | 24.9 nM |  | 
47 | AGUAUGCACGCAGGAUAUACAUGAGGAUCACCCAUGUGGAACAGUGUAGUACUAGUUGAUCCUCAGUAGAAGGGCGGUCAAAUA | 47.8 nM | 42.7 nM |  | 
48 | GCGUACAUAUCAGGAUAUCAUAUUAUUGUUUAACUCAGUGUAUACAUGAGGAUCACCCAUGUUCUUGAGAAGGGAUAUGUACGC | 8.15 nM | 8.79 nM |  | 
49 | UUUUUUCCUCAUGUACAUGAGGAACAUGAGGAUCACCCAUGUAGAAGGAUUUCCCUUAAAUUAAGAUAGGAUAUACAUAUUUUU | 88.2 nM | 61.6 nM |  | 
50 | UGGUACUAGGGAGGAUAUGGGAAGAUACAUGAGGAUCACCCAUGUUUAAGAAUGCCGAGAGGCAACUAGAAGGCCGUAGUACCU |  |  | 466 nM | 20.3 nM
51 | AUCAUGUAAGGAUAUCUGACAUGUGACGAAAGUCACUGUUCAGAGAAGGUACAUGAGGAUCACCCAUGUAGAAC | 72.2 nM | 133 nM |  | 
52 | UACCUGAGGCAAAGCUUUAGGUAUACAUGAGGAUCACCCAUGUAGGAUAUGGUAGGCUUUGCCUACCAGAAGGACAUGUUAAUU | 19.7 nM | 55.3 nM |  | 
53 | UAGUAUAACGAAGGAUAUGGAUACAUGAGGAUCACCCAUGUAUUUUUUGUGAUUUUAAAAUUGAUCCAGAAGGUCGUAUAAUUA | 23.6 nM | 28.2 nM |  | 
54 | AUGCCGUGCAGAGCGCGACGGCGAACAUGAGGAUCACCCAUGUAGGAUAUACUACACAAAGUGUAGUAGAAGGACGUGCGACAA | 24.6 nM | 38.6 nM |  | 
55 | UGAGCUUCAGGAUAUAUAUGGCGACCGUGAGGUCGAAGGUUACAUGAGGAUCACCCAUGUAGAAGGGAAGUUCU | 34.5 nM | 187 nM |  | 
